These results are taken from ChEMBL document CHEMBL1150609, “New furanoid diterpenes from Caesalpinia pulcherrima” (2002).

Format in all cases: functional
Assay [1] relates to Bacillus subtilis. The experiment in a line: Antimicrobial activity against Bacillus subtilis UPCC 1149 assessed as antimicrobial index at 30 ug after 24 hrs.
Assay [2] deals with Trichophyton mentagrophytes. Description: Antimicrobial activity against Trichophyton mentagrophytes UPCC 4193 assessed as clearing zone at 30 ug after 72 hrs. Conditions: read-out: IZ. Summed up: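 T. mentagrophytes was grown as a 5-day culture and suspended in 0.1% peptone water at about 6 × 10^8 cells/mL. A 0.1 mL aliquot was seeded into a potato dextrose agar overlay with three 10 mm wells, each dosed in 95% EtOH (70 µg test sample; 30 µg standard). Plates were incubated at 30 ± 1 °C for 72 h, and the clear inhibition zone was read in mm.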

Assay [3] relates to Escherichia coli. The experiment in a line: Antimicrobial activity against Escherichia coli UPCC 1195 assessed as antimicrobial index at 30 ug after 24 hrs.
Assay [4] relates to Staphylococcus aureus. Description: Antimicrobial activity against Staphylococcus aureus UPCC 1143 assessed as antimicrobial index at 30 ug after 24 hrs.
For assay [5], the system named is Pseudomonas aeruginosa. Description: Antimicrobial activity against Pseudomonas aeruginosa UPCC 1244 assessed as antimicrobial index at 30 ug after 24 hrs.
In assay [6] the test system is Staphylococcus aureus. The experiment in a line: Antimicrobial activity against Staphylococcus aureus UPCC 1143 assessed as clearing zone at 30 ug after 24 hrs. Particulars: read-out: IZ. Summed up:
(§1)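 Agar-well diffusion. 24 h cultures were suspended in 0.1% peptone water at about 6 × 10^8 cells/mL, and 0.1 mL was seeded into a nutrient agar overlay. Three 10 mm wells were cut per plate, each loaded with sample in 95% EtOH (70 µg test sample; 30 µg standard). Plates were incubated at 30 ± 1 °C for 24 h, and the clear inhibition zone was measured in mm.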

The subject of assay [7] is Candida albicans. Description: Antimicrobial activity against Candida albicans UPCC 2168 assessed as clearing zone at 30 ug after 48 hrs. Conditions: read-out: IZ. In short, it runs like this:
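C. albicans was grown as a 24 h culture, suspended at about 6 × 10^8 cells/mL in 0.1% peptone water, and 0.1 mL was seeded into a glucose yeast peptone agar overlay. Three 10 mm wells per plate received sample in 95% EtOH (70 µg test sample; 30 µg standard). Plates were incubated at 30 ± 1 °C for 48 h, and the clear growth-inhibition zone was measured in mm.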

For assay [8], the system named is Trichophyton mentagrophytes. The experiment in a line: Antimicrobial activity against Trichophyton mentagrophytes UPCC 4193 assessed as antimicrobial index at 30 ug after 72 hrs.
Assay [9] deals with Candida albicans. Description: Antimicrobial activity against Candida albicans UPCC 2168 assessed as antimicrobial index at 30 ug after 48 hrs.
The subject of assay [10] is Bacillus subtilis. The experiment in a line: Antimicrobial activity against Bacillus subtilis UPCC 1149 assessed as clearing zone at 30 ug after 24 hrs. Particulars: read-out: IZ. In short, it runs like this: as §1
Assay [11] relates to Aspergillus niger. The experiment in a line: Antimicrobial activity against Aspergillus niger UPCC 3701 assessed as antimicrobial index at 30 ug after 48 hrs.
The test system of assay [12] is Escherichia coli. Description: Antimicrobial activity against Escherichia coli UPCC 1195 assessed as clearing zone at 30 ug after 24 hrs. Conditions: read-out: IZ. In short, it runs like this:
as §1

Assay [13] deals with Pseudomonas aeruginosa. Description: Antimicrobial activity against Pseudomonas aeruginosa UPCC 1244 assessed as clearing zone at 30 ug after 24 hrs. Particulars: read-out: IZ. Summed up:
as §1

The subject of assay [14] is Aspergillus niger. Description: Antimicrobial activity against Aspergillus niger UPCC 3701 assessed as clearing zone at 30 ug after 48 hrs. Particulars: read-out: IZ.

Structures are written as SMILES.

Turning to `COc1cccc(OC)c1C(=O)OCc1ccccc1`, the Activity in assay [1] is 0.3; in assay [3], 0.2; in [4] it was 0.2; in assay [5], 0.3; in assay [8], 0.4; in assay [9], 0.4. For the same molecule, the Activity in assay [11] amounted to 0. Moreover, the zone of inhibition at 30 µg/disc in assay [2] came to 14 mm; in assay [6] it was 12 mm; in [7] it was 14 mm; in assay [10] it was 13 mm; in [12], 12 mm; in [13], 13 mm.
Turning to `C[C@H]1c2ccoc2C[C@H]2[C@H]1[C@@H](O)[C@@H](OC(=O)c1ccccc1)[C@@]1(O)C(C)(C)CCC[C@]21C` [ISOVOUACAPENOL C], the Activity was 0.5 in assay [1]; 0.2 in [3]; 0.6 in [4]; 0.2 in assay [5]; 0.3 in assay [8]; 0.3 in assay [9]. Further, the Activity in [11] is recorded as 0. Also, the zone of inhibition at 30 µg/disc was found to be 13 mm in assay [2]; 16 mm in assay [6]; 13 mm in assay [7]; 15 mm in assay [10]; 12 mm in assay [12]; 12 mm in assay [13].
For `Cc1c2c(cc3occc13)[C@@]1(C)CCCC(C)(C)[C@]1(O)[C@H](OC(=O)c1ccccc1)C2` [ISOVOUACAPENOL D], the Activity in assay [1], in assay [3], in assay [4], in [5], in assay [8] and in [9] was 0.2 in each case. Further, the Activity in [11] turned out to be 0. Besides, the zone of inhibition at 30 µg/disc in [2], in assay [6], in assay [7], in [10], in assay [12] and in assay [13] was 12 mm in each case.
Turning to `CC1(C)CCC[C@]2(C)[C@H]3Cc4occc4[C@@](C)(O)[C@@H]3C[C@@H](OC(=O)c3ccccc3)[C@@]12O` [ISOVOUACAPENOL B], the Activity in [1] came to 0.4; in assay [3] it was 0.2; in assay [4], 0.4; in [5], 0.4; in assay [8] it was 0.3; in [9], 0.4. Moreover, the Activity in assay [11] amounted to 0.2. For the same molecule, the zone of inhibition at 30 µg/disc was found to be 13 mm in [2]; 14 mm in assay [6]; 14 mm in [7]; 12 mm in assay [14]; 14 mm in assay [10]; 12 mm in assay [12]. For the same molecule, the zone of inhibition at 30 µg/disc in [13] is 14 mm.
Take `O=C(N[C@H](CO)[C@H](O)c1ccc([N+](=O)[O-])cc1)C(Cl)Cl` [CHLORAMPHENICOL]: the Activity is given as 2.5 in assay [1], 1.4 in assay [3], 1.8 in [4] and 0.2 in assay [5]. The zone of inhibition at 30 µg/disc in assay [6] was determined as 28 mm; in assay [10], 35 mm; in assay [12], 24 mm; in [13] it was 12 mm.
For `Clc1ccccc1C(c1ccccc1)(c1ccccc1)n1ccnc1` [CLOTRIMAZOLE], the zone of inhibition at 30 µg/disc in [2] came out at 21 mm; in assay [7], 20 mm. The Activity stood at 1.1 in assay [8] and 1 in [9].
As to `C[C@@H]1C[C@@H]([C@H](O)CC2CC(=O)NC(=O)C2)C(=O)[C@@H](C)C1` [CYCLOHEXIMIDE], in assay [14], the zone of inhibition at 30 µg/disc was determined as 13 mm. Besides, in assay [11], the Activity stood at 0.3.
On to `C=C1c2ccoc2C[C@H]2[C@H]1C[C@@H](OC(=O)c1ccccc1)[C@@]1(O)C(C)(C)CCC[C@]21C` [ISOVOUACAPENOL A], for which the Activity came to 0.5 in assay [1]; 0.2 in assay [3]; 0.6 in assay [4]; 0.2 in [5]; 0.2 in assay [8]; 0.4 in assay [9]. In addition, the Activity in [11] was 0. In addition, the zone of inhibition at 30 µg/disc in [2] stood at 12 mm; in assay [6], 16 mm; in [7], 14 mm; in assay [10], 15 mm; in assay [12] it was 12 mm; in assay [13], 12 mm.
